Data taken from ChEMBL document CHEMBL1139442, “Pyrrolobenzimidazoles linked to heterocycles and peptides. Design of DNA base pair specific phosphate hydrolyzing agents and novel cytotoxic agents” (2004).

Legend:
[1] = test system: Panel melanoma (Carcinoma cell lines); test: Cytotoxic activity against human melanoma cell lines was determined; assay type: functional; set-up: unit not given here
Method in brief: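 Tested in the NCI In Vitro Cell Line Screening Project, 60 human tumour lines. Cytotoxic read-out is LC50, the concentration giving 50% cell kill.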

[2] = test system: Panel melanoma (Carcinoma cell lines); test: Cytostatic activity against human melanoma cell lines was determined; assay type: functional
Method in brief: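 Tested in the NCI In Vitro Cell Line Screening Project, 60 human tumour lines. Cytostatic read-outs are GI50 (50% growth inhibition) and TGI (total growth inhibition).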

[3] = test system: Nucleic Acid; test: DNA alkylation ability was determined; assay type: functional; settings: Bos taurus
Method in brief: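 Bulk alkylation of calf thymus DNA. Drug (0.004 mmol) in DMSO was added, sealed and degassed under argon. The mix was reduced by H2 purge over Pd/C until colourless, argon-purged, then held at 30 °C for 24 h. After catalyst removal, DNA was ethanol/ammonium acetate precipitated at −20 °C for 16 h, pelleted, redissolved and reprecipitated.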

[4] = target: NAD(P)H dehydrogenase [quinone] 1 (Homo sapiens) (UniProt P15559); test: Substrate specificity for human DT-diaphorase was determined
Sequence of NAD(P)H dehydrogenase [quinone] 1 (Homo sapiens) (P15559 whole entry): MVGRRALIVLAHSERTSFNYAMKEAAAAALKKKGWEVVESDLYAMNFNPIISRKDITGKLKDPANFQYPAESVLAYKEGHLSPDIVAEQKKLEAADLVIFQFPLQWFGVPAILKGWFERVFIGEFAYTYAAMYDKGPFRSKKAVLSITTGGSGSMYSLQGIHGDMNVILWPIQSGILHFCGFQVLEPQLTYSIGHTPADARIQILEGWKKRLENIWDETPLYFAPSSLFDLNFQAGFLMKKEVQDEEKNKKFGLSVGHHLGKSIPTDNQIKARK

SMILES | LC50 [1] | log GI50 range [2] | log TGI range [2] | DNA alkylation [3] [%] | k cat/Km [4] [M⁻¹ s⁻¹]
CC1=C(N2CC2)C(=O)c2nc3n(c2C1=O)CC[C@@H]3NC(=O)[C@@H](Cc1ccccc1)NC(=O)[C@H](N)Cc1ccccc1 | 4 | 2.42 | 4 | – | –
CC1=C(N2CC2)C(=O)c2nc3n(c2C1=O)CCC3NC(=O)Cc1ccncc1 (stereo not given) | – | – | – | 35 | –
CCC(=O)NC1CCn2c1nc1c2C(=O)C(C)=C(N2CC2)C1=O (stereo not given) | – | – | – | 0 | –
CC1=C(N2CC2)C(=O)c2nc3n(c2C1=O)CCC3NC(=O)c1ccnc2ccccc12 (stereo not given) | – | – | – | 10 | –
CCCCC(=O)NC1CCn2c1nc1c2C(=O)C(C)=C(N2CC2)C1=O (stereo not given) | – | – | – | 9 | –
CC1=C(N2CC2)C(=O)c2nc3n(c2C1=O)CCC3NC(=O)c1ccncc1 (stereo not given) | 2.35 | 1.96 | 2.5 | 79 | 0.00033
CC1=C(N2CC2)C(=O)c2nc3n(c2C1=O)CC[C@@H]3NC(=O)C1CCCN1 (stereo not given in full) | 2.27 | 3.34 | 2.8 | – | –
CC1=C(N2CC2)C(=O)c2nc3n(c2C1=O)CC[C@@H]3NC(=O)[C@H](N)Cc1ccccc1 | 4 | 1.69 | 4 | – | –
CC1=C(N2CC2)C(=O)c2nc3n(c2C1=O)CCC3N (stereo not given) | – | – | – | 100 | –
CC1=C(N2CC2)C(=O)c2nc3n(c2C1=O)CCC3NC(=O)c1cccnc1 (stereo not given) | – | – | – | 20 | –
